Assays:
[1] = Antiplatelet aggregation activity against collagen-induced platelet; type: functional, cell-based
[2] = tested on: Rattus norvegicus; assay: Antithrombotic activity in Wistar rat arterioveinos cannula model assessed as reduction of thrombus weight at 10 nmol/kg, iv; type: functional
Procedure, shortened: (§1)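 Male Wistar rats, 250–300 g. Agents were dissolved in NS and kept on ice. Heparin sodium was injected into a thread-containing polyethylene cannula, then NS or agent was injected intravenously. The cannula joined the right carotid artery to the left jugular vein, and blood flowed through it for 15 min. Wet thrombus weight on the thread was recorded as mean ± SD, n = 12.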

[3] = tested on: Rattus norvegicus; assay: Antithrombotic activity in Wistar rat arterioveinos cannula model assessed as reduction of thrombus weight at 1 nmol/kg, iv; type: functional; procedure, shortened: as §1
[4] = tested on: Rattus norvegicus; assay: Antithrombotic activity in Wistar rat arterioveinos cannula model assessed as reduction of thrombus weight at 100 nmol/kg, po; type: functional
Procedure, shortened: (§2)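 Male Wistar rats received agent in NS, or NS alone, orally. Blood then passed from the right carotid artery to the left jugular vein through a thread-containing polyethylene cannula for 15 min. Wet thrombus weight was reported as mean ± SD, n = 12.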

[5] = Antiplatelet aggregation activity against platelet-activating factor-induced pig platelet aggregation after 5 mins by aggregometer; type: functional, cell-based; conditions: Sus scrofa
Procedure, shortened: (§3)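 Pig blood from six pigs was spun at 1000 rpm for 10 min to give PRP, then at 1500g for 10 min to give PPP. PRP was adjusted to 2 × 10⁸ platelets/mL with autologous PPP. Test agent or NS was added at final 100 µM–1 nM. Agonists were at final concentrations of ADP 10 µM, AA 350 µM, PAF 0.1 µM and thrombin 0.1 U/mL. Light-transmission peak was read at 37 °C over 5 min, in sextuplicate. IC50 was taken from the concentration–inhibition curve.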

[6] = Antiplatelet aggregation activity against arachidonic acid-induced pig platelet aggregation after 5 mins by aggregometer; type: functional, cell-based; conditions: Sus scrofa; procedure, shortened: as §3
[7] = Antiplatelet aggregation activity against ADP-induced pig platelet aggregation after 5 mins by aggregometer; type: functional, cell-based; conditions: Sus scrofa; procedure, shortened: as §3
[8] = Antiplatelet aggregation activity against thrombin-induced pig platelet aggregation after 5 mins by aggregometer; type: functional, cell-based; conditions: Sus scrofa; procedure, shortened: as §3
[9] = tested on: Platelet; assay: Ratio of IC50 for arachidonic acid-induced pig platelet aggregation to IC50 for ADP-induced pig platelet aggregation; type: functional, Sus scrofa
Procedure, shortened: (§4)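 Fold ratios of IC50 values. Each IC50 came from pig PRP (2 × 10⁸ platelets/mL) light-transmission aggregometry at 37 °C for 5 min, in sextuplicate, with final ADP 10 µM, AA 350 µM, PAF 0.1 µM or thrombin 0.1 U/mL.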

[10] = tested on: Platelet; assay: Ratio of IC50 for platelet-activating factor-induced pig platelet aggregation to IC50 for ADP-induced pig platelet aggregation; type: functional, Sus scrofa; procedure, shortened: as §4
[11] = tested on: Platelet; assay: Ratio of IC50 for thrombin-induced pig platelet aggregation to IC50 for ADP-induced pig platelet aggregation; type: functional, Sus scrofa; procedure, shortened: as §4
[12] = tested on: Platelet; assay: Ratio of TCCA IC50 to compound IC50 for ADP-induced pig platelet aggregation; type: functional, Sus scrofa; procedure, shortened: as §4
[13] = tested on: Rattus norvegicus; assay: Antithrombotic activity in Wistar rat arterioveinos cannula model assessed as reduction of thrombus weight at 100 nmol/kg, iv; type: functional; procedure, shortened: as §1
[14] = tested on: Rattus norvegicus; assay: Antithrombotic activity in Wistar rat arterioveinos cannula model assessed as reduction of thrombus weight at 167 umol/kg, po; type: functional; procedure, shortened: as §2
[15] = tested on: Rattus norvegicus; assay: Antithrombotic activity in Wistar rat arterioveinos cannula model assessed as reduction of thrombus weight at 167 umol/kg, iv; type: functional; procedure, shortened: as §1
[16] = tested on: Rattus norvegicus; assay: Antithrombotic activity in Wistar rat arterioveinos cannula model assessed as reduction of thrombus weight at 5 umol/kg, iv; type: functional; procedure, shortened: as §1
[17] = tested on: Rattus norvegicus; assay: Antithrombotic activity in Wistar rat arterioveinos cannula model assessed as reduction of thrombus weight at 1 umol/kg, iv; type: functional; procedure, shortened: as §1

Row | Structure (SMILES) | IC50 [1] | Activity [2] | Activity [3] | Activity [4] | IC50 [5] | IC50 [6] | IC50 [7] | IC50 [8] | Ratio IC50 [9] | Ratio IC50 [10] | Ratio IC50 [11] | Ratio IC50 [12] | Thrombus weight [13] | Activity [14] | Activity [15] | Activity [16] | Activity [17]
1 | COc1ccc2c(c1)[nH]c1c(C)nccc12 [HARMINE] | > 130000 nM | – | – | – | – | – | – | – | – | – | – | – | – | – | – | – | –
2 | CSCC[C@H](N)C(=O)N1Cc2[nH]c3ccccc3c2C[C@H]1C(=O)O | – | 17.67 mg | 22.59 mg | 13.49 mg | 12.4 nM | 23.5 nM | 6.5 nM | 25.3 nM | 3.6 | 1.9 | 3.9 | 108 | 13 mg | – | – | – | –
3 | N[C@@H](CS)C(=O)N1Cc2[nH]c3ccccc3c2C[C@H]1C(=O)O | – | – | – | – | 14.7 nM | 24.4 nM | 7.1 nM | 27.6 nM | 3.4 | 2.1 | 3.9 | 99 | 15.25 mg | – | – | – | –
4 | N[C@@H](Cc1ccc(O)cc1)C(=O)N1Cc2[nH]c3ccccc3c2C[C@H]1C(=O)O | – | – | – | – | 15.1 nM | 25.2 nM | 7.76 nM | 28.4 nM | 3.2 | 1.9 | 3.7 | 90 | 15.49 mg | – | – | – | –
5 | CC(=O)Oc1ccccc1C(=O)O [ASPIRIN] | – | – | – | – | – | – | – | – | – | – | – | – | – | 17.9 mg | 15.21 mg | – | –
6 | NCC(=O)N1Cc2[nH]c3ccccc3c2C[C@H]1C(=O)O | – | – | – | – | 16.8 nM | 26.5 nM | 8.56 nM | 31.9 nM | 3.1 | 2 | 3.7 | 82 | 19.29 mg | – | – | – | –
7 | O=C(O)[C@@H]1Cc2c([nH]c3ccccc23)CN1 [CYCLOMETHYLTRYPTOPHAN] | – | – | – | – | 752 nM | 866 nM | 701 nM | 982 nM | – | – | – | – | – | – | – | 18.79 mg | –
8 | N[C@@H](CC(=O)O)C(=O)N1Cc2[nH]c3ccccc3c2C[C@H]1C(=O)O | – | – | – | – | 13.1 nM | 24 nM | 6.62 nM | 26.6 nM | 3.6 | 2 | 4 | 106 | 14.4 mg | – | – | – | –
9 | N[C@@H](Cc1ccccc1)C(=O)N1Cc2[nH]c3ccccc3c2C[C@H]1C(=O)O | – | – | – | – | 19 nM | 28.6 nM | 9.8 nM | 30.2 nM | 2.9 | 1.9 | 3.1 | 72 | 17.25 mg | – | – | – | –
10 | COc1ccc2c3c([nH]c2c1)C(C)=NCC3 [HARMALINE] | > 130000 nM | – | – | – | – | – | – | – | – | – | – | – | – | – | – | – | –
11 | NC(=O)C[C@H](N)C(=O)N1Cc2[nH]c3ccccc3c2C[C@H]1C(=O)O | – | – | – | – | 16.2 nM | 28.9 nM | 9.19 nM | 30 nM | 3.2 | 1.8 | 3.3 | 76 | 16.34 mg | – | – | – | –
12 | CC(C)C[C@H](N)C(=O)N1Cc2[nH]c3ccccc3c2C[C@H]1C(=O)O | – | – | – | – | 16.9 nM | 26.8 nM | 8.7 nM | 34.1 nM | 3.1 | 1.9 | 3.9 | 81 | 25.26 mg | – | – | – | 10.55 mg
13 | C[C@@H](O)[C@H](N)C(=O)N1Cc2[nH]c3ccccc3c2C[C@H]1C(=O)O | – | – | – | – | 14.8 nM | 24.6 nM | 7.81 nM | 27.8 nM | 3.1 | 1.9 | 3.6 | 90 | 15.72 mg | – | – | – | –

Reference: ChEMBL document CHEMBL1156185, “A class of 3S-2-aminoacyltetrahydro-beta-carboline-3-carboxylic acids: their facile synthesis, inhibition for platelet activation, and high in vivo anti-thrombotic potency” (J Med Chem, 2010)
